MT stabilize HCS: microtubule stabilization, imaging screen; % tubulin-high responders, % at 10 µM; AID 2205; 200,000 tested, 0.83% active; HeLa tubulin immunostaining HCS, 24 h; share of cells brighter than vehicle mean+2SD;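 active = plate Z-score above 3 for both tubulin-high and condensed-nucleus cell shares, with cell loss under 80%, at 10 µM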;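 also: anti alpha tubulin signal scored within the nucleus-defined area of each cell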
Autophagy mod: autophagy modulation, high-content screen. MEF GFP-LC3 puncta imaging; test concentration mostly 10 µM. calls only at 10 µM (by protocol). 190,000 tested, 0.98% active. AID 463193;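 active = percentage of spot-positive cells more than 3 SD above its plate mean, without a fluorescence outlier flag or 80% toxicity; inconclusive = no clear call, values can overlap the other calls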;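 also: spot-positive cell cutoff set from DMSO-treated cells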
b-catenin transl: beta-catenin nuclear translocation modulation; 190,000 tested, 0.3% active; HeLa beta-catenin nuclear translocation, immunofluorescence imaging; nuclear translocation activity, % at 5 µM; AID 1665;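 active = nuclear translocation activity above 50% at 5 µM, with a well cell count of 50 or more; inconclusive = wells under 50 cells across six images, flagged as toxic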;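 also: per-cell ratio of nuclear to cytoplasmic median beta-catenin stain intensity; plate controls were DMSO negative control for no effect and GSK-3 inhibitor IX positive control for full effect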
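Signal – beta-catenin immunofluorescence imaging with DAPI · Test system – human HeLa cell line · Dosing – 5 µM primary single dose, 0.1% DMSO, 0.02–20 µM confirmation series · Measure – % activation, nuclear-to-cytoplasmic median beta-catenin signal ratio per cell · Incubation – 24 h compound exposure at 37°C, 5% CO2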
ABCB1 inh: human ABCB1 inhibition, ABCG2 as counter-screen. P08183. CCRF-Adr cells, JC-1 efflux, flow cytometry. inhibition, % at 6.6 µM. 190,000 tested, 0.067% active. AID 1326; in the data active = inhibition above about 40%;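 also: 0% = vehicle and 100% = reference inhibitor; higher value means more JC-1 retained so stronger ABCB1 efflux block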
Target sequence (P08183 whole entry, looked up): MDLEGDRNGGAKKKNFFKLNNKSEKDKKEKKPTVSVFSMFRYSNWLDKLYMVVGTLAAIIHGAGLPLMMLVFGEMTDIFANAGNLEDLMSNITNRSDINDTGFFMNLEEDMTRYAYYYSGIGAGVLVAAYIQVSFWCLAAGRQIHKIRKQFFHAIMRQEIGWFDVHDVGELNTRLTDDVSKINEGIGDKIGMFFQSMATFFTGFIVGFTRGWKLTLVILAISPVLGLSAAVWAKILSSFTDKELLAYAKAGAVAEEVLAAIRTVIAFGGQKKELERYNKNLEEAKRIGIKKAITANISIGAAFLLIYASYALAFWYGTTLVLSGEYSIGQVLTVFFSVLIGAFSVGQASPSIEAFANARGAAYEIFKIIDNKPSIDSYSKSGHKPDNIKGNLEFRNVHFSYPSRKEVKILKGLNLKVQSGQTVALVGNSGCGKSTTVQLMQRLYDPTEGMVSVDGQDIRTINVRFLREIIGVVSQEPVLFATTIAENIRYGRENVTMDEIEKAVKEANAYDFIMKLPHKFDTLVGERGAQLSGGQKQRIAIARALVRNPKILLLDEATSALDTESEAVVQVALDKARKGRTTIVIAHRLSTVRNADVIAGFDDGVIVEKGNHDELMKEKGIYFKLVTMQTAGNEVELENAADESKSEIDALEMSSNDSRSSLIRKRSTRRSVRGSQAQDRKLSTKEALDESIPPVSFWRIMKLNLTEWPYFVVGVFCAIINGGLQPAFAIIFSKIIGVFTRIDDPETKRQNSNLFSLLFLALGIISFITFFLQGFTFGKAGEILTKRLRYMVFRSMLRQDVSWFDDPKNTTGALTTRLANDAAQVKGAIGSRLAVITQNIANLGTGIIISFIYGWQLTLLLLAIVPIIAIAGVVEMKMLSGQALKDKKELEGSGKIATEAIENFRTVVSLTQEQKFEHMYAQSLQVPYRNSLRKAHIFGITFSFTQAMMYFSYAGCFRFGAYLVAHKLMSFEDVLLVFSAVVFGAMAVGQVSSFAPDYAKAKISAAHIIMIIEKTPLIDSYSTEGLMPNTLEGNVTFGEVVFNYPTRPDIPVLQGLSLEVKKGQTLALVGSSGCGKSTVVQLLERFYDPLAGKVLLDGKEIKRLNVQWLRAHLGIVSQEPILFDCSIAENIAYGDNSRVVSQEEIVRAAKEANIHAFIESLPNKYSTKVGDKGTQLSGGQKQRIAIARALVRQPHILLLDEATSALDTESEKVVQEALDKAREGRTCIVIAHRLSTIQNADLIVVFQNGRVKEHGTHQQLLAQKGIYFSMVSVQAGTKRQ
ABCG2 inh: blocks JC-1 efflux by human ABCG2 transporter. IgMXP3 cells, flow cytometry. 190,000 tested, 0.1% active. inhibition, % at 6.6 µM;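 active = inhibition above 80%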;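 also: 0% = DMSO and 100% = nicardipine control wells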
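Assay system – ABCG2 IgMXP3 and barcoded ABCB1 CCRF-Adr cell mix · Input – 3 million cells/mL in well · Reagent – JC-1 fluorescent substrate · Compound – single test compound dose, 6.6 µM final · Timing – 10 min exposure at 25 °C with rotation, no wash · Detection – flow cytometry of retained JC-1 fluorescence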
Arbovirus anti: antivirals against arbovirus infection | AID 1251 | inhibition, % at 10 µM | arbovirus infection cell-based antiviral screen | 200,000 tested, 0.37% active; in the data active = inhibition above about 30%
An asterisk follows results filed as active; i = inactive; u = inconclusive; x = not tested or not shown; + = active, no number. Most compounds without a hit are left out; they make up all but 2.1% or so of the library.

SMILES	MT stabilize HCS	Autophagy mod	b-catenin transl	ABCB1 inh	ABCG2 inh	Arbovirus anti
N=C1/C(=C/c2cccn2CCOc2ccccc2)C(=O)N=C2SC=C(c3ccccc3)N12	30.4*	i	35.7	-0.3	-3.4	-13.5
Cc1cc(C)n(-c2ccc(F)cc2CN2CCN(C3CCCC3)C(CCO)C2)n1 (stereo not given)	4.7	+	-0.7	0.0	0.2	-1.3
Cc1nc2cc(-c3cccc(F)c3)nn2c(C)c1CCC(=O)N1CCN(c2ccccn2)CC1	x	x	-0.9	x	x	-3.6
Oc1c(C(Nc2ccccn2)c2cccnc2)cc(Cl)c2cccnc12 (stereo not given)	2.9	+	0.0	-0.8	-9.7	-24.3
Cc1ccc(N=Nc2c(N)nn(-c3ccccc3)c2N)cc1	10.3*	i	1.6	0.1	1.4	-19.3
Cc1ccc(CN2CCC(c3cc(-c4cccs4)n[nH]3)CC2)cc1	3.1	i	0.7	-0.1	4.1	22.2
CCN1/C(=C/c2ccc3cc(C)cc(C)c3[n+]2CC)Sc2cc(C)ccc21	12.7	u	3.0	2.5	21.6	-35.1
Cc1nn(-c2ccccc2)c(C)c1/C=N/NC(=O)c1cc(-c2ccccc2)n[nH]1	14.0*	i	80.3*	0.4	-4.2	1.9
Cc1c(C(=O)C(=O)N2CCCc3ccccc32)c2ccccc2n1C	29.6*	i	0.8	2.5	27.0	-7.1
Cc1nn(-c2ccc(F)cc2)c(Cl)c1/C=C1\C(=O)Nc2ccccc21	21.7*	i	1.1	0.7	6.8	-4.4
CCCCN(CCCC)S(=O)(=O)c1ccc(NC(=O)c2cccs2)cc1	2.7	i	x	1.7	4.7	-1.7
COc1cc(C(=O)NCCOc2cc(C)cc(C)c2)c(Br)c(OC)c1OC	44.2*	i	4.3	1.3	6.4	-25.0
Cc1ccc(N2CN(Cc3ccco3)CNC2=S)c(C)c1	3.0	i	0.4	1.6	21.7	6.9
CS(=O)(=O)C1=NSC2=NC(=O)/C(=C\c3ccc(-c4ccccc4)o3)C(=N)N21	2.0	i	-2.8	-0.8	-6.1	59.8*
CC1Cc2ccccc2N1C(=O)CSc1ncc(-c2ccc(F)cc2)n1C (stereo not given)	3.4	i	x	1.1	10.8	-2.8
CC1=C(C(=O)N2CCOCC2)C(c2ccc(OC(F)F)cc2)NC(=S)N1c1ccccc1 (stereo not given)	3.2	+	-3.1	-1.1	-4.7	2.9
CCC(=O)NC(c1ccc(OC)cc1)c1c(O)ccc2ccccc12 (stereo not given)	18.3*	i	0.5	0.1	7.5	-14.1
O=C(C1CCCN(S(=O)(=O)c2cccc3nonc23)C1)N1CCN(c2ccccc2)CC1 (stereo not given)	1.2	i	-1.9	3.0	8.2	1.9
CCc1nc(N2CCN(Cc3ccc4c(c3)OCO4)CC2)c2oc3ccccc3c2n1	48.2*	i	115.5*	1.8	2.5	-25.3
O=C(CSc1nc(-c2ccco2)cc(C(F)(F)F)n1)NCCCn1ccnc1	2.0	x	-0.2	0.1	0.1	8.7
CCOC(=O)c1ccc(NC(=O)c2ccc(C)c(S(=O)(=O)N3CCOCC3)c2)cc1	2.4	i	x	0.6	0.9	32.6*
OCCNc1c2ccccc2nc2ccccc12	1.9	i	-0.9	0.7	3.1	-25.0
Cc1cc(C)c(S(=O)(=O)NCCn2c(C)cc3ccccc32)c(C)c1	7.8	i	-3.4	0.3	0.2	-12.4
CSc1ccccc1NC(=O)CNCCCN1CCOCC1	x	x	-0.2	x	x	x
O=C1NC(=O)/C(=C/c2ccc(N3CCOCC3)o2)N1	x	x	0.6	x	x	x
SMILES	MT stabilize HCS	Autophagy mod	b-catenin transl	ABCB1 inh	ABCG2 inh	Arbovirus anti
CCCC(=O)NC(c1cccs1)c1cc([N+](=O)[O-])c2cccnc2c1O (stereo not given)	0.5	i	x	-1.2	-8.2	-32.3
CCCn1c(SCC(=O)Nc2nnc(-c3ccccc3)s2)nnc1-c1ccccn1	5.0	i	0.8	6.3	2.9	20.2
c1ccc(COc2cccc(CN3CCN(c4ccccn4)CC3)c2)cc1	2.9	i	1.8	0.5	4.2	6.6
CCn1nc(C(=O)OCC(=O)NCC(C)C)c2ccccc2c1=O	2.8	+	-1.7	0.4	6.1	2.0
CC1=C(C(=O)N2CCOCC2)C(c2ccc(Br)cc2)NC(=S)N1c1ccccc1 (stereo not given)	0.1	i	-1.5	1.5	5.8	18.6
COc1cc(NC(=O)c2ccc(F)cc2)c(OC)cc1NC(=O)CN1CCOCC1	1.6	+	-0.3	-0.1	2.5	-4.4
COc1ccc(S(=O)(=O)Nc2cc(Cl)ccc2OC)cc1	23.7*	i	45.1	1.4	20.5	-3.7
CCN(CC)c1ccc(NC(=O)c2cccc(OC)c2)c(C)c1	52.7*	i	x	-0.2	-0.6	-21.4
CC(=O)Nc1sc(N)nc1-c1ccccc1	4.5	+	x	0.3	-0.4	-9.8
O=C1NC(c2ccc3c(c2)OCO3)Nc2ccccc21 (stereo not given)	21.7*	i	-1.4	0.6	1.6	-18.2
Cc1ccc2oc(-c3cccc(NC(=S)NC(=O)/C=C/c4ccco4)c3)nc2c1	37.2*	i	11.2	0.4	3.9	-12.9
Cc1ccc(C#N)c(SCc2ccccc2[N+](=O)[O-])n1	2.8	i	-0.7	4.0	54.6	0.3
CC1CCCN(c2ccc([N+](=O)[O-])cc2C(=O)c2ccccc2)C1 (stereo not given)	6.0	i	59.9*	1.1	1.8	-19.1
CC(C)(O[C@@H]1O[C@H](CO)[C@@H](O)[C@H](O)[C@H]1O)[C@H]1Cc2cc3ccc(=O)oc3cc2O1	2.8	i	3.5	1.4	5.6	30.4*
CCOc1c(Cl)cc(C(=O)Nc2ccccc2C(=O)O)cc1Cl	1.6	i	-3.7	0.0	0.6	42.6*
CCOc1ncccc1C(=O)N1CCN(c2cc(Cl)ccc2C)CC1	10.5	i	84.3*	2.3	16.8	-12.3
c1ccc(C2c3[nH]c4ccccc4c3CCN2Cc2cccn2-c2ccccn2)nc1 (stereo not given)	x	x	0.1	x	x	x
COc1cccc(/C=C/C(=O)Nc2ccc3c(c2)OCCO3)c1OC	5.0	+	0.7	0.1	0.2	5.9
CCOC(=O)CSc1nc2c(sc(=S)n2-c2ccc(OCC)cc2)c(=O)[nH]1	4.4	i	-0.6	0.0	0.6	42.2*
COc1ccc(Cl)cc1NC(=O)c1cc(-c2ccccc2O)n[nH]1	3.0	i	-0.1	-0.5	6.2	70.3*
C=CCSc1nccc(-c2nn(-c3ccc(C)cc3)ccc2=O)n1	39.3*	+	33.1	0.4	7.3	-4.8
O=C(c1ccc(Br)cc1)c1cc([N+](=O)[O-])ccc1N1CCOCC1	16.1*	+	6.7	0.7	4.2	-18.9
O=S(=O)(c1ccccc1)c1cnc(-c2ccccc2)nc1N1CCCC1	2.2	i	1.3	0.9	2.8	10.2
COc1ccc(-c2nnn(CC(=O)N3CCN(c4ccccc4OC)CC3)n2)cc1	2.9	+	0.1	0.1	3.6	1.6
COc1ccc(C2CC(=O)c3cnc(NC(=O)c4ccccc4OC)nc3C2)c(OC)c1 (stereo not given)	1.5	i	-0.5	1.2	2.4	13.0

Screening data deposited in PubChem by several laboratories.
